Assay outcomes as filed in PubChem BioAssay.
Hits are enriched below; roughly 1.2% of the tested compounds scored in any of these assays.
PfG6PD inh: PfG6PD (Plasmodium falciparum) enzyme inhibition; PfGluPho enzyme, NADPH resazurin-diaphorase fluorescence; inhibition, % at 20 µM; hit rate 0.78% among 350,000; AID 504690;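 active = inhibition reaching at least a set limit at 20 µM in the primary screen, cut at about 59% in these data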
HKDC1 inhibitor: inhibitors of human hexokinase HKDC1. recombinant HKDC1, G6PDH/diaphorase resazurin coupled fluorescence. inhibition, % at 20 µM. hit rate 0.16% among 340,000;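 active = inhibition above about 35% when tested at 20 µM, limit read from the data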
Target sequence (Q2TB90 whole entry, looked up): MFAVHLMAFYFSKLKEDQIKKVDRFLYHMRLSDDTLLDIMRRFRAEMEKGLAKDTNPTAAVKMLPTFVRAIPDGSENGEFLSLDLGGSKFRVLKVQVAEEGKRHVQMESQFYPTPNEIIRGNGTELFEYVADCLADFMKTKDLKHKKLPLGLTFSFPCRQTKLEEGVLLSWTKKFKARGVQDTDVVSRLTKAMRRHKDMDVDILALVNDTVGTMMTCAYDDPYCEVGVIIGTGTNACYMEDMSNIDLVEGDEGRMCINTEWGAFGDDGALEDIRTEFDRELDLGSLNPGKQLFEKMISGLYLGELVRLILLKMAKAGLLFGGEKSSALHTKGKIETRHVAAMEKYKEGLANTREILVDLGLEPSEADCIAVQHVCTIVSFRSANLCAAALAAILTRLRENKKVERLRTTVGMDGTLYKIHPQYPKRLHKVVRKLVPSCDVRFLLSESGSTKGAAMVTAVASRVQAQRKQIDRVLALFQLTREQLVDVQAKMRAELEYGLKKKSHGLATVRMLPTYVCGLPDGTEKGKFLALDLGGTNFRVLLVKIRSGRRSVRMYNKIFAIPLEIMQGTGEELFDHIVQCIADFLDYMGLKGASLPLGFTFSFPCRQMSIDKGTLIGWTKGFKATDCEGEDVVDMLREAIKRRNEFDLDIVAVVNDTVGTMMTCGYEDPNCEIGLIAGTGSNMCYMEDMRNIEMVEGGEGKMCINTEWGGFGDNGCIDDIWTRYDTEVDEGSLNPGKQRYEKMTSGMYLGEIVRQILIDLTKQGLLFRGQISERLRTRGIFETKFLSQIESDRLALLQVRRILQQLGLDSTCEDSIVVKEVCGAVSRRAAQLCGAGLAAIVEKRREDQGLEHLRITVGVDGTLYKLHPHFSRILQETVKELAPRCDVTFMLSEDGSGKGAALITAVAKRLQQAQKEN
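Assay system: in-house recombinant HK5 (HKDC1) enzyme. Input: HKDC1 at 5 µg/mL. Medium: Tris pH 8.0 buffer with MgCl2, Tween-20, BSA, BME. Dosing: single 20 µM dose. Schedule: 90 min reaction incubation at room temperature, dark. Signal: resazurin-to-resorufin fluorescence via G6PDH and diaphorase coupling, 525/613 nm. Controls: DMSO-enzyme wells negative, buffer-substituted wells positive.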
Diaphorase inh: diaphorase inhibition or chemical oxidation counter-screen; inhibition, % at 20 µM; diaphorase resazurin-to-resorufin fluorescence, NADH, 16 min; bacterial (C. kluyveri) enzyme, not human; AID 1217; hit rate 0.69% among 190,000;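 active = primary screen inhibition at 20 µM above a set limit, cut at about 50% in these data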
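System: Diaphorase enzyme from Clostridium kluyveri | Amount: Enzyme working solution with 0.14 U/mL diaphorase | Benchmarks: No-NADH positive control and DMSO neutral control | Signal: Fluorescence of resorufin formed from resazurin, Ex 544/Em 590 nm | Schedule: 16-min room-temperature incubation before reading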
G6PDH CS: L. mesenteroides G6PDH inhibition counter-screen; hit rate 0.12% among 200,000; Purified L. mesenteroides G6PDH, diaphorase/resazurin coupled fluorescence, 45 min; AID 1020; inhibition, % at 5 µM; in the data active = inhibition above about 50%
Diaphorase act: counter-screen for diaphorase-based assays: diaphorase activators and chemical reducers; Diaphorase/resazurin coupled assay, resorufin fluorescence, 16 min; active compounds read high; 1 = vehicle wells, 0 = NADH-free wells; activation factor at 20 µM; hit rate 0.005% among 190,000;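 active = diaphorase activity raised at least twofold by the compound at 20 µM; inactive = activation factor below 2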
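test system = bacterial diaphorase enzyme (C. kluyveri) | quantity = enzyme 0.07 U/mL final | reagent = NADH substrate 0.114 mM plus resazurin dye 0.1 mM, final | incubation = 16 min enzyme reaction, ambient temperature | buffer or medium = HEPES pH 7.4 buffer with MgCl2 and Tween 20 | signal = fluorescence of resorufin, 544 nm excitation, 590 nm emission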
PfGluPho conf: PfG6PD inhibition, single-dose confirmed; shares compounds with PfG6PD inh; recombinant PfGluPho, NADPH-diaphorase-resazurin fluorescence; inhibition, % at 20 µM; hit rate 34% among 2,400;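 active = inhibition of at least 50% at 20 µM in any single replicate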
Diaphorase 10uM: diaphorase inhibition or oxidation at 10 uM NADPH | shares compounds with PfG6PD inh | diaphorase-coupled resazurin reduction, fluorescence, NADPH 10 uM | inhibition, % at 20 µM | hit rate 39% among 820 | AID 504862;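 active = average inhibition reaching 50% or more with the compound at 20 µM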;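 also: resorufin red fluorescence formed as diaphorase reduces resazurin using NADPH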
Diaphorase 30uM: diaphorase inhibition or oxidation at 30 uM NADPH; hit rate 29% among 820; shares compounds with PfG6PD inh; AID 504863; inhibition, % at 20 µM; Diaphorase/resazurin coupled assay, resorufin fluorescence;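 active = inhibition averaging 50% or more, tested at 20 µM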
Numbers stand for hits; 0 = inactive; - = not tested or not shown.

SMILES	PfG6PD inh	HKDC1 inhibitor	Diaphorase inh	G6PDH CS	Diaphorase act	PfGluPho conf	others
COc1cccc(C2CC(=O)N3CN(c4cccc(Cl)c4C)CSC3=C2C#N)c1OC (stereo unspecified)	86	0	51	0	0	0
Cc1cc(C)c(C#N)c(Cl)n1	0	0	0	0	0	-
Cc1ccc(Cc2c(-c3ccccc3)nc3cc(C)ccn23)cc1	0	-	-	-	-	-
O=C(Nc1ccc2nc(-c3ccc(Br)o3)[nH]c2c1)c1ccco1	70	0	0	0	0	0
CCOc1cc(C(=O)NC(C)CCc2ccccc2)cc(OCC)c1OCC (stereo unspecified)	0	0	-	-	-	-
COC(=O)c1ccccc1N/C=C1\CCc2c(c(C)nn2-c2ccccn2)C1=O	74	0	74	0	0	64	Diaphorase 10uM=0;Diaphorase 30uM=0
CCCCOC(=O)c1sc2nc(N3CCOCC3)c3c(c2c1N)CC(C)(C)OC3	0	0	-	-	-	-
O=C(CN1CCc2ccccc2C1)Nc1ccccc1F	0	0	-	-	-	-
COc1ccc(C2C(C#N)=C(N)Oc3cc(C)[nH]c(=O)c32)cc1OC (stereo unspecified)	0	0	-	-	-	-
O=C(Nc1nnc(S(=O)(=O)N2CCCCCC2)s1)c1ccc(Br)cc1	72.5	0	-	-	-	0
O=C(CCCC(=O)NN=Cc1ccccc1Cl)NN=Cc1ccccc1Cl	85.8	0	-	-	-	0
COc1ccc(C(=O)Nc2ccc3c(c2)C(=O)c2ccccc2C3=O)cc1OC	0	0	0	0	0	-
Cc1cc(-n2c(C)cc(C(=O)COc3ccc(F)c(F)c3)c2C)no1	61	0	-	-	-	0
COc1ccc(N(C(=O)c2snc(C(N)=O)c2N)C(C(=O)NC2CCCC2)c2cccs2)c(OC)c1 (stereo unspecified)	0	0	-	-	-	-
O=C(COc1ccc(Cl)cc1)Nc1nnc(S(=O)(=O)N2CCCCCC2)s1	0	0	-	-	-	-
O=C(CNC(=O)C1COc2ccccc2O1)N/N=C\c1ccccc1Cl (stereo unspecified)	60.2	0	-	-	-	0
Cc1ccc(S(=O)(=O)c2nnn3c2nc(N2CCCCC2)c2ccccc23)cc1	72	0	0	0	0	0
CC(Nc1cc(N2CCN(S(=O)(=O)N(C)C)CC2)ccc1[N+](=O)[O-])c1ccccc1 (stereo unspecified)	88.2	0	0	0	0	0
CCCCNC(=O)C(=O)N/N=C/c1cccc(Br)c1	0	0	0	0	0	-
CN(C)c1cccc2c1c(NC(=O)Nc1ccc(F)cc1F)nn2C	0	0	-	-	-	-
Cc1ccc(NC(=O)c2cc(-n3cnnc3)ccc2Cl)cc1	0	0	0	0	0	-
CCN(C(=S)Nc1cccnc1)c1ccccc1	0	0	0	0	0	-
CC1CCc2[nH]c3ccc(C(=O)N(C)CC(=O)Nc4ccccc4Cl)cc3c2C1 (stereo unspecified)	59.8	0	-	-	-	0
CCOc1ccccc1/C=N/NC(=O)Cc1csc(Nc2cccc(C(F)(F)F)c2)n1	69.5	0	0	0	0	0
N#Cc1ccc(OCC(=O)Nc2ccc(N3CCCC3)cc2)cc1	0	0	-	-	-	-
SMILES	PfG6PD inh	HKDC1 inhibitor	Diaphorase inh	G6PDH CS	Diaphorase act	PfGluPho conf	others
CC(=O)c1sc(NC(=O)c2cnc(Cl)c(Cl)c2)nc1C	62	0	-	-	-	0
CNC(=S)N/N=C/c1c(C(=O)OC)cnn1-c1ccc(F)cc1F	67.8	0	-	-	-	0
COc1ccc(C2(C)C(C#N)C(=O)NC(=O)C2C#N)cc1 (stereo unspecified)	0	0	-	-	-	-
CC(Nc1cc(N2CCN(S(C)(=O)=O)CC2)ccc1[N+](=O)[O-])c1ccccc1 (stereo unspecified)	59.7	0	0	0	0	0
O=C1C(=Cc2cccc(O)c2O)SC(=S)N1CCCN1CCOCC1	70	-	-	-	-	50	Diaphorase 10uM=0;Diaphorase 30uM=0
COc1ccc(S(=O)(=O)N=C2C=C(C)C(=O)C(C)=C2)cc1	0	0	0	0	0	-
COC(=O)c1sc(NC(=O)c2oc3ccccc3c2C)nc1C	0	0	0	0	0	-
CC1CCC(NC(=O)CCS(=O)(=O)c2ccc3c(c2)CC(C)N3C(=O)C2CC2)CC1 (stereo unspecified)	0	0	-	-	-	-
N#CC1=C2SCC(O)(c3ccccc3)N2C(=O)CC1c1ccccc1F (stereo unspecified)	0	0	0	0	0	-
C=CCn1c(SCC(=O)Nc2ccc(OC)cc2)nnc1-c1cnccn1	64.0	0	-	-	-	0
COc1ccc(-n2sc3ccccc3c2=O)cc1	125	-	-	-	-	109	Diaphorase 10uM=0;Diaphorase 30uM=0
CCOC(=O)c1cc(-c2ccccc2)sc1NC(=O)c1ccc(OC)c(OC)c1	78.5	0	0	0	0	0
CCc1nc2ccccc2c(C(=O)OCC(=O)NC(=O)c2cccn2C)c1C	0	0	-	-	-	-
CN(C)c1ccc(C(=S)NCc2ccco2)cc1	63	0	0	0	0	0
CCOC(=O)c1cc(-c2ccccc2)sc1NC(=O)C(C)C	0	0	0	0	0	-
Cc1ccc(S(=O)(=O)N2CCN(C(=O)c3cc(S(=O)(=O)N4CCOCC4)c(Cl)cc3Cl)CC2)cc1	0	0	-	-	-	-
COc1cc(/C=N/NC(=O)c2ccc(CN3C(=O)c4cccc5cccc3c45)cc2)cc(OC)c1O	63.8	0	-	-	-	0
Cc1ccc(NC(=S)NCc2ccccn2)cc1	0	0	0	0	0	-
CN(Cc1cccs1)C(=O)C1CC(=O)N(Cc2ccccc2)C1 (stereo unspecified)	0	0	-	-	-	-
Cc1noc(C)c1COC(=O)[C@H](C)NS(=O)(=O)c1ccc(Cl)c(Cl)c1	0	0	0	0	0	-
CC(=O)OCC1OC(n2c(S)c(C#N)c(-c3ccccc3)c(C#N)c2=O)C(OC(C)=O)C(OC(C)=O)C1OC(C)=O (stereo unspecified)	66.4	0	-	-	-	0
COc1cc(C(=O)O/N=C2\C=CC(=O)C(C)=C2)cc(OC)c1OC	68	0	0	0	0	49	Diaphorase 10uM=89;Diaphorase 30uM=90
C/C(=N\NC(=O)C12CCC(C)(C(=O)O1)C2(C)C)c1ccccc1O (stereo unspecified)	0	0	-	-	-	-
Fc1ccc(-c2nc3ccc(Cl)cn3c2Cc2ccccc2)cc1	81	-	-	-	-	0
O=C(Nc1ccc2nc(-c3ccc(Br)o3)[nH]c2c1)c1cccs1	86	0	0	0	0	0
CC(C)(C)c1ccc(O)c(/C=N\O)c1	0	0	0	0	0	-
Cc1ccc(NC(=O)CN(C)C(=O)c2ccc3[nH]c4c(c3c2)CC(C)CC4)cc1 (stereo unspecified)	0	0	-	-	-	-
CC(=O)OCC1OC(c2ccccc2)C(OC(C)=O)C(OC(C)=O)C1OC(C)=O (stereo unspecified)	0	0	0	0	0	-
